# Data taken from ChEMBL document CHEMBL2203215, “Discovery of 6-[4-(6-nitroxyhexanoyl)piperazin-1-yl)]-9H-purine, as pharmacological post-conditioning agent” (Bioorg Med Chem, 2012).
# Calls of active or inactive are those of the source. No cut-off for these calls is given here.
# How the values were obtained:
# [1] = system: Oryctolagus cuniculus; test: Toxicity in New Zealand White rabbit ischemia/reperfusion model assessed as heart rate at total dose of 3.8 umol/kg administered bolus at 40th mins and 1st min before sustained ischemia measured at 20 mins ischemia period of initial ischemic insult; type: organism-based; conditions: in vivo, iv
# [2] = system: Oryctolagus cuniculus; test: Toxicity in New Zealand White rabbit ischemia/reperfusion model assessed as blood pressure at total dose of 3.8 umol/kg administered bolus at 40th mins and 1st min before sustained ischemia measured at 20 mins ischemia period of initial ischemic insult; type: organism-based; conditions: in vivo, iv
# [3] = system: Oryctolagus cuniculus; test: Toxicity in New Zealand White rabbit ischemia/reperfusion model assessed as heart rate at total dose of 3.8 umol/kg administered bolus at 20th mins of ischemia and 1st min of reperfusion measured at 180 mins reperfusion is period of reperfusion; type: organism-based; conditions: in vivo, iv, 3 h
# [4] = system: Oryctolagus cuniculus; test: Toxicity in New Zealand White rabbit ischemia/reperfusion model assessed as blood pressure at total dose of 3.8 umol/kg administered bolus at 20th mins of ischemia and 1st min of reperfusion measured at 180 mins reperfusion is period of reperfusion; type: organism-based; conditions: in vivo, iv, 3 h
# [5] = system: Oryctolagus cuniculus; test: Cardioprotective activity in New Zealand White rabbit ischemia/reperfusion model assessed as reduction of infarct size at total dose of 3.8 umol/kg administered bolus at 20th mins and 1st min of reperfusion; type: functional; parameters: scale not given: the % may be the effect or the level left
# In short: (§1)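 Male rabbits (n = 6–8/group), anesthetized with thiopentone 30 mg/kg via ear vein, intubated and ventilated. Subjected to 30 min regional myocardial ischemia and 3 h reperfusion. Given as two boluses of 1.9 µmol/kg (3.8 µmol/kg total). Heart slices stained with 1% TTC (phosphate buffer pH 7.4, 20 min, 37 °C), then fixed in formaldehyde. Risk zone delineated under UV at 366 nm; infarct expressed relative to risk area.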
# [6] = system: Oryctolagus cuniculus; test: Cardioprotective activity in New Zealand White rabbit ischemia/reperfusion model assessed as reduction of infarct size at total dose of 3.8 umol/kg administered bolus at 40th mins and 1st min before sustained ischemia; type: functional; parameters: scale not given: the % may be the effect or the level left; in short: as §1
# [7] = system: Oryctolagus cuniculus; test: Cardioprotective activity in New Zealand White rabbit ischemia/reperfusion model assessed as increase of eNOS phosphorylated level at total dose of 3.8 umol/kg administered bolus at 40th mins and 1st min before sustained ischemia by Western blot analysis; type: functional, organism-based
# [8] = system: Oryctolagus cuniculus; test: Cardioprotective activity in New Zealand White rabbit ischemia/reperfusion model assessed as increase of phosphorylated Akt level at total dose of 3.8 umol/kg administered bolus at 40th mins and 1st min before sustained ischemia by Western blot analysis; type: functional, organism-based
# [9] = system: Oryctolagus cuniculus; test: Toxicity in New Zealand White rabbit ischemia/reperfusion model assessed as mortality at total dose of 3.8 umol/kg administered bolus measured at 10th and 15th mins of reperfusion; type: organism-based; conditions: in vivo
# In short: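 Male rabbits, randomized (n = 6–8 per group), anesthetized with sodium thiopentone 30 mg/kg into an ear vein, intubated and mechanically ventilated. Regional myocardial ischemia for 30 min, then 3 h reperfusion. Compound given as bolus at the 20th min of ischemia and the 1st min of reperfusion, total dose 3.8 µmol/kg. Animal survival was followed through reperfusion.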
# [10] = system: Oryctolagus cuniculus; test: Cardioprotective activity in New Zealand White rabbit ischemia/reperfusion model assessed as reduction of infarct to risk area ratio at total dose of 3.8 umol/kg administered bolus; type: functional; parameters: scale not given: the % may be the effect or the level left; in short: as §1
structure (smiles),measurement,setting,value
Nc1ncnc2c1ncn2[C@@H]1O[C@H](CO[N+](=O)[O-])[C@@H](O)[C@H]1O,Activity,[1],284 bpm
same,Activity,[2],102 mmHg
same,Activity,[3],275 bpm
same,Activity,[4],98 mmHg
same,Activity,[5],40.2%
O=[N+]([O-])OCCCCCCn1cnc2c(N3CCCCC3)ncnc21,Activity,[1],276 bpm
same,Activity,[2],112 mmHg
same,Activity,[3],270 bpm
same,Activity,[4],104 mmHg
same,Activity,[6],19.8%
same,Activity,[5],36.8%
same,Activity,[7],Active
same,Activity,[8],Active
O=C(Cn1cnc2c(N3CCCCC3)ncnc21)NCCO[N+](=O)[O-],Activity,[1],280 bpm
same,Activity,[2],115 mmHg
same,Activity,[3],276 bpm
same,Activity,[4],102 mmHg
same,Activity,[6],28.4%
same,Activity,[9],Toxic
O=[N+]([O-])OC[C@H]1O[C@@H](n2cnc3c(N4CCCCC4)ncnc32)[C@H](O)[C@@H]1O,Activity,[1],279 bpm
same,Activity,[2],113 mmHg
same,Activity,[3],271 bpm
same,Activity,[4],110 mmHg
same,Activity,[6],17.9%
same,Activity,[5],22.7%
O=C(CCCCCO[N+](=O)[O-])N1CCN(c2ncnc3[nH]cnc23)CC1,Activity,[1],278 bpm
same,Activity,[2],117 mmHg
same,Activity,[3],269 bpm
same,Activity,[4],112 mmHg
same,Activity,[6],24.9%
same,Activity,[5],13.4%
same,Activity,[10],12.3%
O=C(NCCO[N+](=O)[O-])c1nc2c(N3CCCCC3)ncnc2[nH]1,Activity,[1],274 bpm
same,Activity,[2],112 mmHg
same,Activity,[3],269 bpm
same,Activity,[4],103 mmHg
same,Activity,[6],34.4%
same,Activity,[9],Toxic
O=C(CCCCC1CCSS1)N1CCN(c2ncnc3[nH]cnc23)CC1 (stereo not given),Activity,[1],279 bpm
same,Activity,[2],106 mmHg
same,Activity,[3],271 bpm
same,Activity,[4],101 mmHg
same,Activity,[5],28.6%
O=C(CNc1ncnc2[nH]cnc12)NCCO[N+](=O)[O-],Activity,[1],282 bpm
same,Activity,[2],110 mmHg
same,Activity,[3],273 bpm
same,Activity,[4],104 mmHg
same,Activity,[6],34.8%
same,Activity,[9],Toxic
O=C(CO[N+](=O)[O-])N1CCN(c2ncnc3[nH]cnc23)CC1,Activity,[1],278 bpm
same,Activity,[2],114 mmHg
same,Activity,[3],274 bpm
same,Activity,[4],109 mmHg
same,Activity,[6],37.3%
same,Activity,[5],26.2%
